This is an account of results in ChEMBL document CHEMBL3600302, “A Ligand-Based Drug Design. Discovery of 4-Trifluoromethyl-7,8-pyranocoumarin as a Selective Inhibitor of Human Cytochrome P450 1A2” (J Med Chem, 2015).

The target in data set [1] is T1, Aryl hydrocarbon receptor (Homo sapiens, UniProt P35869).
T1 sequence (P35869 whole entry): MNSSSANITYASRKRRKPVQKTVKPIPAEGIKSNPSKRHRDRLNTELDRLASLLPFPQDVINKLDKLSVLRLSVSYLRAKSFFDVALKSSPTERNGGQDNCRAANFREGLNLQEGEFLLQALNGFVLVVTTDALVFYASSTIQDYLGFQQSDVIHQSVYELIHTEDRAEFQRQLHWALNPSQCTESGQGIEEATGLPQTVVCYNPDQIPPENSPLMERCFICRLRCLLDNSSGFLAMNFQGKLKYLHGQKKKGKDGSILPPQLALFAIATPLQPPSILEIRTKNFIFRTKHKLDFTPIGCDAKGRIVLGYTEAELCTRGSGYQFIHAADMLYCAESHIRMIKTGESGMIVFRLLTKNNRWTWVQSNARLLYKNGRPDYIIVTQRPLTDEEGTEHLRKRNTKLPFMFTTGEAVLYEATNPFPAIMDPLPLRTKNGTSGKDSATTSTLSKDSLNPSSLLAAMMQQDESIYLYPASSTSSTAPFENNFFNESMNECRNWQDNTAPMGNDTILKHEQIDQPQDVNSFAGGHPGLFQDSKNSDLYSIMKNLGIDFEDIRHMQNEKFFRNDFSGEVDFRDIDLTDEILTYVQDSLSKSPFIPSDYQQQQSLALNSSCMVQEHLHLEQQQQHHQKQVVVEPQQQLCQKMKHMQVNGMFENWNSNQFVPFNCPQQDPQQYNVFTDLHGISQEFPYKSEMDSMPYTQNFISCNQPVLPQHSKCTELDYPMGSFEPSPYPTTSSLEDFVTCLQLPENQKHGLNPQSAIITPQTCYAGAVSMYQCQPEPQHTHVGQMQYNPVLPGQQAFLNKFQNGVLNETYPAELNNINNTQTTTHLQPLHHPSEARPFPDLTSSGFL
The experiment in a line: Activation of human AhR expressed in Saccharomyces cerevisiae MYA-3637 assessed as upregulation of cytochrome P450 expression at <10^-6 M by LacZ reporter assay. The data set is classed as ADME. The essentials:
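Yeast with integrated human AhR (GAL promoter) and lacZ reporter plasmid, grown on tryptophan-free synthetic minimal medium with galactose instead of glucose. Compounds in DMSO (1% v/v final) added to overnight culture in quadruplicate and left until next day. Abs600 read, then lysis buffer with sarcosyl, DTT and ONPG added. Abs405/Abs600 taken as activation. 10^-8 M βNF positive control. At least three repeats.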

For data set [2], the species on record is Homo sapiens. The experiment in a line: Selectivity ratio of Ki for human microsomal CYP1B1 to Ki for human microsomal CYP1A2. The essentials: (§1)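 Microsomal P450 (final 5 nM) in 0.1 M potassium phosphate pH 7.6 with MgCl2 at 37 °C. Substrate final 5 µM: ethoxyresorufin for 1A1/1B1, methoxyresorufin for 1A2. […] Ki was taken as the x-intercept of Dixon plots (1/v0 vs [I]). Mean ± SD of three independent experiments. Selectivity ratios are ratios of these Ki.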

Data set [3] concerns the target T2, Cytochrome P450 1A2 (Homo sapiens, UniProt P05177).
T2 sequence (P05177 whole entry): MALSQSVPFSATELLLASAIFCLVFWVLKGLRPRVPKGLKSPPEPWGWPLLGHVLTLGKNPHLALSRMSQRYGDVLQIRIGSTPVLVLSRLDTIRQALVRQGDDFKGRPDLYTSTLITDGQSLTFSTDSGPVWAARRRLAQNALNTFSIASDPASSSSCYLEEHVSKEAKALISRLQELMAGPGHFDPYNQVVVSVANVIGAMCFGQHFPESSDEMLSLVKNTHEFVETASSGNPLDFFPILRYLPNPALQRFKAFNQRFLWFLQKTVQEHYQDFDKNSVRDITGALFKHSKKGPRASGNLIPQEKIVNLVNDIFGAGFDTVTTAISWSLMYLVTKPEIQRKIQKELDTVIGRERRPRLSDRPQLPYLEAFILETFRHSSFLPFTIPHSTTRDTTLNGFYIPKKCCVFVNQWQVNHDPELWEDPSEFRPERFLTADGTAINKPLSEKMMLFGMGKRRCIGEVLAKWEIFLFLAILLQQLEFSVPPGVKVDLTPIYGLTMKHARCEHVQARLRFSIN
The experiment in a line: Inhibition of human microsomal CYP1A2-dependent methoxyresorufin-O-demethylase activity by spectrofluorimetric analysis in presence of NADPH regenerating solution. The essentials:
(§2)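 Microsomal P450 (final 5 nM) in 0.1 M potassium phosphate pH 7.6 with MgCl2 at 37 °C. Substrate final 5 µM: ethoxyresorufin for 1A1/1B1, methoxyresorufin for 1A2. Ki was taken as the x-intercept of Dixon plots (1/v0 vs [I]). Mean ± SD of three independent experiments. Selectivity ratios are ratios of these Ki.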

The next data set addresses T3, Cytochrome P450 1B1 (Homo sapiens, UniProt Q16678).
T3 sequence (Q16678 whole entry): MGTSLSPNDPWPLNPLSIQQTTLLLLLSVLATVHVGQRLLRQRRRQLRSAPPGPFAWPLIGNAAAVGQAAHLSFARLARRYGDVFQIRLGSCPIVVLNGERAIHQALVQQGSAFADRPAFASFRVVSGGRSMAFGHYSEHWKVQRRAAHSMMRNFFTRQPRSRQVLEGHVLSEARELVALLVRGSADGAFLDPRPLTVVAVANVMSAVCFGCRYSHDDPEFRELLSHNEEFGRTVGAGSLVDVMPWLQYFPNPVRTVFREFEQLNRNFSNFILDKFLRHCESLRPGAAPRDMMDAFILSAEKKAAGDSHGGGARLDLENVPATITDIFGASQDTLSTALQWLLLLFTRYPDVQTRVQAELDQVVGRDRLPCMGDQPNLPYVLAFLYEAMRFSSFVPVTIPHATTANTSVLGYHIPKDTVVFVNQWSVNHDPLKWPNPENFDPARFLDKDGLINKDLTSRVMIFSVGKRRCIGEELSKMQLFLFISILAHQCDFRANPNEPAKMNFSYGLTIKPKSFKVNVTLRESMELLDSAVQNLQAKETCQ
The experiment in a line: Inhibition of human microsomal CYP1B1-dependent ethoxyresorufin-O-deethylase activity by spectrofluorimetric analysis in presence of NADPH regenerating solution. The essentials:
as §2

The next data set deals with HepG2. Nature of the data set: Cytotoxicity against human HepG2 cells assessed as cell viability up to 10^-5 M after 72 hrs by MTT assay. The data set is classed as cell-based. The note with it: hepg2, 72 h. On the technique in general: Formazan colour is commonly taken as a measure of viable cells.
Data set [4] is filed under the species Homo sapiens. Nature of the data set: Selectivity ratio of Ki for human microsomal CYP1A1 to Ki for human microsomal CYP1A2. The essentials: as §1
In data set [5] the target is T2, Cytochrome P450 1A2. Nature of the data set: Inhibition of CYP1A2-dependent methoxyresorufin-O-demethylase activity in human HepG2 cells at > 10^-6 M preincubated for 24 hrs followed by substrate addition measured at 10, 30, 60 mins by fluorescence assay. The note with it: hepg2, 1 h. In kind it is cell-based. The essentials:
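HepG2 cells (DMEM, 10% FBS, 37 °C, 5% CO2), 2 × 10^5 per well, plated overnight. Exposed 24 h to compound at final 10^-4 to 10^-7 M in DMSO. 10^-5 M βNF positive control, DMSO blank. Then washed with PBS and given medium with 5 × 10^-6 M methoxyresorufin. Resorufin fluorescence (ex 535/em 585 nm) read at 10, 30, 60 min. Triplicate, three independent experiments, unpaired t test.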

The target in another data set is T4, Cytochrome P450 1A1 (Homo sapiens, UniProt P04798).
T4 sequence (P04798 whole entry): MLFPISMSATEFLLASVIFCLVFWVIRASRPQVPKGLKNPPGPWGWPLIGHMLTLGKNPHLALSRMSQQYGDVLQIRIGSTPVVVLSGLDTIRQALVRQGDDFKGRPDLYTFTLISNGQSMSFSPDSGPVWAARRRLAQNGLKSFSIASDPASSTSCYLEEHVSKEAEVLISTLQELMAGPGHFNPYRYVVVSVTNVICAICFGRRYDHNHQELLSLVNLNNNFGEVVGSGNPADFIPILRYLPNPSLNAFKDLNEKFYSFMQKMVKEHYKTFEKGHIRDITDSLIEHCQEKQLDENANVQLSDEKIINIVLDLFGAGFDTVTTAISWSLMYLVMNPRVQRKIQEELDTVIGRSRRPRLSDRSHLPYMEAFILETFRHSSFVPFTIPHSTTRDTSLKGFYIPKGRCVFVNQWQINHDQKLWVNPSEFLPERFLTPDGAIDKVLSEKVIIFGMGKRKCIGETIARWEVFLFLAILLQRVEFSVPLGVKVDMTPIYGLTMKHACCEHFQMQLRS
The experiment in a line: Inhibition of human microsomal CYP1A1-dependent ethoxyresorufin-O-deethylase activity by spectrofluorimetric analysis in presence of NADPH regenerating solution. The essentials: as §1

Data set [6] deals with T2, Cytochrome P450 1A2. The experiment in a line: Time-dependent inhibition of human microsomal CYP1A2-dependent methoxyresorufin-O-demethylase activity by spectrofluorimetric analysis in presence of NADPH regenerating solution. The essentials: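 1A2 MROD run with NADPH at 0.0125, 0.025, 0.05 and 0.1 µM inhibitor, product monitored continuously over 6 min. Activity at different times came from first derivatives of product curves, expressed as % of control remaining. KI and limiting kinact were derived from the resulting linear plot.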

With `O=c1cc(C(F)(F)F)c2ccc3c(c2o1)C=CCO3`, the Activity result in data set [1] is given as “Not Active”; with HepG2, “Non-toxic”. For the same compound, the results for the Ratio Ki in the data set listed under Homo sapiens [2] and in the data set listed under Homo sapiens [4] were 52 and 155, respectively. Besides, the Ki was determined as 0.39 µM on Cytochrome P450 1A2 [3], 20.4 µM at Cytochrome P450 1B1 and 60.6 µM at Cytochrome P450 1A1. Further, at Cytochrome P450 1A2 [5], the “inhibition (INH)” value is listed as “Active”. Moreover, at Cytochrome P450 1A2 [6], the TDI entry is listed as “Not Active”.

In general, Ki refers to the dissociation constant of the complex between target and ligand, obtained from inhibition or displacement.
